Experimental findings from ChEMBL document CHEMBL3286196 (J Med Chem, 2014) are described below.

As a reminder, the IC50 is the concentration that gives 50% inhibition.

Structures are written as SMILES. Calls of active or inactive are those of the source. The calls are words filed in the database; no cut-off is given here. Bounds are passed on as bounds.

For experiment [1], the system named is HL-60. The experiment in a line: Cytotoxicity against human HL60 cells assessed as inhibition of proliferation after 48 hrs by MTT assay. The class given is functional, cell-based. To be noted: HL-60, 48 h. A general note: Formazan colour is commonly taken as a measure of viable cells.
Experiment [2] has as its system HL-60. The experiment is described as follows: Cytotoxicity against human HL60 cells assessed as inhibition of proliferation after 72 hrs by MTT assay. The class given is functional, cell-based. To be noted: HL-60, 72 h.
A short description of experiment [3]: Cytotoxicity against human […] cells assessed as inhibition of proliferation after 48 hrs by MTT assay. The class given is functional, cell-based.
The subject of the next experiment is HeLa. The experiment in a line: Cytotoxicity against human HeLa cells assessed as inhibition of proliferation after 48 hrs by MTT assay. The class given is functional, cell-based.
The test system of the next experiment is HepG2. The experiment in a line: Cytotoxicity against human HepG2 cells assessed as inhibition of proliferation after 48 hrs by MTT assay. The class given is functional, cell-based. To be noted: HepG2, 48 h.
The species named for another experiment is Rattus norvegicus. The experiment in a line: Binding affinity to NADPH-reduced rat recombinant wild type TrxR after 30 mins by SDS-PAGE. An outline of the steps: (§1)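 Proteins were reduced, then incubated with the labelling compound for 30 min at room temperature. Samples were separated by SDS-PAGE. The gel was imaged by fluorescence and then stained with Coomassie Blue.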

In experiment [4] the test system is T1, Thioredoxin reductase 1, cytoplasmic (Rattus norvegicus), O89049 [U498C].
T1 sequence (whole entry): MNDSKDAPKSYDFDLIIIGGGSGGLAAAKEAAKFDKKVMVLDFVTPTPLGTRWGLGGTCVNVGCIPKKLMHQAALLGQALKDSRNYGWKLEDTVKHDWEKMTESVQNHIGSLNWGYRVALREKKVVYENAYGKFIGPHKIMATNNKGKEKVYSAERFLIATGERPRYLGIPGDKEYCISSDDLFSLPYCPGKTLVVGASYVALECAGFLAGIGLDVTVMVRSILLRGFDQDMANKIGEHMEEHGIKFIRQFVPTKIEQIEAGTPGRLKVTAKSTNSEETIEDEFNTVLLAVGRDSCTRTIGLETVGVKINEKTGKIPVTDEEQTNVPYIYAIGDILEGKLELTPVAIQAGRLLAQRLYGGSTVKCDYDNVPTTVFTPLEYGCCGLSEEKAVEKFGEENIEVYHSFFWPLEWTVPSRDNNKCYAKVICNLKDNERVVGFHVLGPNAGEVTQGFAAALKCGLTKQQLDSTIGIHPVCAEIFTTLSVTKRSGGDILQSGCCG
The experiment in a line: Binding affinity to NADPH-reduced rat recombinant TrxR1 U498C mutant after 30 mins by SDS-PAGE. An outline of the steps:
as §1

As for `Nc1ccc([As](=O)(O)O)cc1` [ARSANILIC ACID], the IC50 (in the experiment with HL-60 [1]; in the experiment with HL-60 [2]; in experiment [3]; with HeLa; in the experiment on HepG2) was more than 10 µM in each case.
As for `O=[As][As+](=O)[O-]` (centres undefined) [ARSENIC TRIOXIDE], the IC50 with HL-60 [1] is 6.5 µM; in the experiment with HL-60 [2] it was 5.7 µM; in experiment [3] it was more than 10 µM; with HeLa it was more than 10 µM; in the experiment on HepG2, more than 10 µM.
`Nc1ccc2c3c(cccc13)C(=O)N(CCCCCC(=O)Nc1ccc([As]3SCCCS3)cc1)C2=O`: the result in the experiment listed under Rattus norvegicus was inactive. In addition, the result in experiment [4] was Active.
For `Nc1ccc2c3c(cccc13)C(=O)N(CCCCCC(=O)Nc1ccc([As](O)O)cc1)C2=O`, in that order: “Active” and “Active”.
